Screening data deposited in PubChem BioAssay by several laboratories.
TLR4 MyD88 comp: blocks binding of human TLR4 to MyD88 | HeLa CL3-4 TLR4/MyD88 BLA complementation, FRET ratio | inhibition, % at 8.4 µM | 0.18% of 200,000 active | AID 861; in the data active means inhibition above about 25%
MC4R antagonist: human MC4R antagonism in cAMP assay | P32245 | MC4R-expressing cells, MTII-stimulated cAMP, LANCE TR-FRET | inhibition, % at 6.5 µM | 0.48% of 360,000 active | AID 540295;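 active means inhibition above its plate's cutoff, the mean of tested wells on that plate plus 3 SD, cut at about 29% in these data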
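Material – human MC4R-expressing U2OS cells · Repeats – no replicates · Detection – TR-FRET with Eu-cAMP and labeled anti-cAMP, 671 nm · Times – compound 30 min, challenge 1 h, detection 1 h · Compound – single nominal compound dose of 6.5 µM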
NOD2 RIPK2 PPI: blocks binding of human NOD2 to RIPK2. inhibition, % at 4.98 µM. 0.38% of 360,000 active. CHO BLA complementation NOD2-RIPK2, CCF4 ratio. O43353. AID 624267; in the data active means inhibition above about 21%
NTR1 ag: activates human neurotensin receptor 1. P30989. NTR1-U2OS beta-arrestin-GFP spot imaging, agonist mode. activation, % at 20 µM. 0.17% of 330,000 active. AID 493036;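 active means activation at or above 40% of the spot to cytoplasm intensity ratio, with at least 20 cells analyzed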
TLR9-MyD88 inh: blocks human TLR9 binding to MyD88; 0.21% of 340,000 active; inhibition, % at 4.98 µM; CHO BLA complementation TLR9-MyD88, CCF4 FRET ratio; Q9NR96+Q99836; AID 504734;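 active means inhibition above the mean over all tested compounds plus 3 SD, cut at about 21% in these data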
Target sequence (Q99836 whole entry, looked up): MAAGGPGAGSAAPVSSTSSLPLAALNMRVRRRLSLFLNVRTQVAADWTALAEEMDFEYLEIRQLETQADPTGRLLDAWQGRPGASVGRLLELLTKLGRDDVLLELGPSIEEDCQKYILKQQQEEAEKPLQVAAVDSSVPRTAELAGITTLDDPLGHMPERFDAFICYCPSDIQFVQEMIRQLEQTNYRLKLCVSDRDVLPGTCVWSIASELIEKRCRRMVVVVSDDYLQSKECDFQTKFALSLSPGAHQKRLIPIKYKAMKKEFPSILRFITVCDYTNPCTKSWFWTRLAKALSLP
Target sequence (Q9NR96 whole entry, looked up): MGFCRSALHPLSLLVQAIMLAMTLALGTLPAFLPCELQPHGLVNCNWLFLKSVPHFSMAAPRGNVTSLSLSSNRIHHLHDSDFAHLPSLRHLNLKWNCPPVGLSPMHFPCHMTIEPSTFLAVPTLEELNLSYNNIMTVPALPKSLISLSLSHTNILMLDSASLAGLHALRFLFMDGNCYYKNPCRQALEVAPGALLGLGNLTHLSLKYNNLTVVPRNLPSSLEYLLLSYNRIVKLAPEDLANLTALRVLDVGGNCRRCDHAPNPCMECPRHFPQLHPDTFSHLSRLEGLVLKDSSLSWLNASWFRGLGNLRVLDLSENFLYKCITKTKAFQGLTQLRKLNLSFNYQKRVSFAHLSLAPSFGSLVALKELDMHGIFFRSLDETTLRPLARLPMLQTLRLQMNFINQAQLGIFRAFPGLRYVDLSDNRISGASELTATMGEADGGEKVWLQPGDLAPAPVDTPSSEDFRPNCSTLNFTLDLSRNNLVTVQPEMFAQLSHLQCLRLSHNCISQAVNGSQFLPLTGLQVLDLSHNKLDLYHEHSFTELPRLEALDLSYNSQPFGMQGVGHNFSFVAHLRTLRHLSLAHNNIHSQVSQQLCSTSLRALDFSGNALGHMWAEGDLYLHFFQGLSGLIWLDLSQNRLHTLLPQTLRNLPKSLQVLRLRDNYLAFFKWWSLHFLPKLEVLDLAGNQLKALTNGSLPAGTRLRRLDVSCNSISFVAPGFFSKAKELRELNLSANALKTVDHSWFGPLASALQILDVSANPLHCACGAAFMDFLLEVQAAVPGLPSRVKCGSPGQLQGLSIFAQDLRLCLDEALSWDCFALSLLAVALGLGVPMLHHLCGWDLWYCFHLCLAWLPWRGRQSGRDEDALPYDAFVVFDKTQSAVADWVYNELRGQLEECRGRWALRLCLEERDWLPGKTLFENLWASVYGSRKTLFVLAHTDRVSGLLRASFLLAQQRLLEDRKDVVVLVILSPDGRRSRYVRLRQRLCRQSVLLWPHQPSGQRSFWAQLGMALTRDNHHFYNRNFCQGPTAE
MC4R barr agon: human MC4R agonism via beta-arrestin; 0.98% of 360,000 active; P32245; activation, % at 8.9 µM; U2OS MC4R beta-arrestin complementation, luminescence; percent of melanotan II response, DMSO zero;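 active means activation above a per-plate cutoff, the mean activation of sample wells on that plate plus 3 SD, cut at about 8% in these data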
MC4R barr conf: human MC4R beta-arrestin agonism confirmation; shares compounds with MC4R barr agon; U2OS MC4R beta-arrestin recruitment, luminescence; scaled DMSO 0%, Melanotan II 100%; activation, % at 8.9 µM; 31% of 2,400 active;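 active means mean activation across replicates above the hit cutoff set in the earlier primary screen, cut at about 8% in these data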
MOR DOR agonist: activates mu-delta opioid heterodimer, MC4R agonist counter-screen | 5.8% of 2,400 active | AID 602194 | shares compounds with MC4R barr agon | U2OS PathHunter beta-arrestin, beta-gal luminescence; percent of deltorphin B response, DMSO zero | activation, % at 9.2 µM;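 active means mean activation across replicates exceeds the hit threshold derived in the earlier primary screen, cut at about 18% in these data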
Of the large screens only hits and unclear results are named; the others gave an inactive call (follow-up assays come after a bar, where shown). Shown are actives, neighbours in structure and some others; about 1.9% of the full set was active somewhere.

CCOC(=O)c1ccc(NC(=O)Cn2cc3c(n2)CCC(C)C3)cc1 (stereo not drawn)	MC4R barr agon 13 | MC4R barr conf inactive | MOR DOR agonist inactive
Cc1c(C(=O)Nc2ccc(S(=O)(=O)NCC3CCCO3)cc2)cccc1[N+](=O)[O-] (stereo not drawn)	none
O=C(NC(c1ccc(Cl)cc1)c1ccccn1)C1CCN(CCOc2ccc(Cl)cc2Cl)CC1 (stereo not drawn)	MC4R barr agon 18.4 (no result: TLR4 MyD88 comp, NTR1 ag, TLR9-MyD88 inh) | MC4R barr conf 24.0 | MOR DOR agonist inactive
O=C(COC(=O)c1ccccc1O)Nc1cc(S(=O)(=O)N2CCCCCC2)ccc1Cl	none (no result: TLR4 MyD88 comp)
CNC(=O)c1[nH]cnc1C(=O)Nc1ccccn1	none
Cc1cccc(C)c1N1CCN(c2n[nH]c(N)n2)CC1	none
CC(=O)N=C1C=CC(=CN(O)C(C)(C)Cc2ccccc2)C=C1	none (no result: TLR4 MyD88 comp)
COc1ccccc1N1CCN(C(=O)COc2cc(C)ccc2C)CC1	none
COC(=O)c1ccc(COC(=O)C2CCN(S(=O)(=O)c3ccccc3C(=O)OC)CC2)cc1	none (no result: TLR4 MyD88 comp)
Cc1cccc(Cc2nnc(CCC(=O)N3CCCCC3c3nccs3)o2)c1 (stereo not drawn)	none
O=C1COc2ccc(S(=O)(=O)N3CCN(c4cccc(C(F)(F)F)c4)CC3)cc2N1	MC4R barr agon 11 (no result: TLR4 MyD88 comp) | MC4R barr conf inactive | MOR DOR agonist inactive
Cc1ccc(C2=NN(C(=O)c3cccs3)C(c3ccccc3O)C2)cc1 (stereo not drawn)	MC4R barr agon 17.8 | MC4R barr conf 30.2 | MOR DOR agonist inactive
CC(C)CN(C(=O)COC(=O)c1c(Cl)ccc(Cl)c1Cl)C1CCS(=O)(=O)C1 (stereo not drawn)	none
COC(=O)c1ccc(N=c2sc(C(=O)OC)cc(=O)n2C)cc1	none (no result: NTR1 ag)
O=C(Cn1nc(-c2ccccc2)ccc1=O)Nc1ccc(NC(=O)c2ccccn2)cc1	MC4R barr agon 14 | MC4R barr conf 22 | MOR DOR agonist 22
N/C(=N\OC(=O)c1ccc(Cl)c(Cl)c1)c1ccccn1	none
O=C(Nc1ccccc1C(=O)NCCc1ccccc1)c1cnccn1	none (no result: TLR4 MyD88 comp)
COC(=O)c1cccc(Nc2nc(-c3cccnc3)nc3ccccc23)c1	none (no result: TLR4 MyD88 comp)
COC(=O)c1c(-c2ccc(OC)cc2)sc2cc3c(cc12)OCO3	none (no result: TLR4 MyD88 comp)
COc1ccc(-n2cccc2/C=C/[N+](=O)[O-])cc1	none
Cn1c(SCC(=O)Nc2cccc(Br)c2)nnc1-c1cc2ccccc2o1	MC4R barr agon 11 | MC4R barr conf inactive | MOR DOR agonist inactive
O=C(NC(=S)Nc1ccccn1)c1ccc(-c2ccccc2)cc1	none (no result: TLR4 MyD88 comp)
O=C(N/N=C\c1ccccc1F)c1ccc(-c2ccccc2)cc1	MC4R barr agon 16 (no result: TLR4 MyD88 comp) | MC4R barr conf inactive | MOR DOR agonist inactive
CCC(=O)NC(=S)Nc1ccc(NC(=O)c2ccc(C)c([N+](=O)[O-])c2)cc1	MC4R barr agon 11 | MC4R barr conf inactive | MOR DOR agonist inactive
CC1CN(C(=O)COC(=O)c2cncc(Br)c2)CC(C)O1 (stereo not drawn)	none (no result: TLR4 MyD88 comp, NTR1 ag)
O=C(COC(=O)c1ccc2[nH]c3c(c2c1)CCCC3)Nc1ccc(Cl)cc1Cl	MC4R barr agon 18.4 | MC4R barr conf 10.2 | MOR DOR agonist inactive
Cc1cccnc1C(NC(=O)C1CCN(CCCc2ccccc2)CC1)c1ccc(Cl)cc1 (stereo not drawn)	none (no result: TLR4 MyD88 comp, NTR1 ag, TLR9-MyD88 inh)
COc1ccc(NC(=O)CSc2ncccc2C(=O)OC(C)C)cc1OC	none
Cc1ccc2oc(-c3ccc(C)c(NC(=O)Cc4cccs4)c3)nc2c1	none
CCOC(=O)C1=C(C)N(C)C(=S)NC1c1c(OCC)ccc2ccccc12 (stereo not drawn)	MC4R barr agon 21 | MC4R barr conf inactive | MOR DOR agonist inactive
CS(=O)(=O)N(CCc1ccccc1)CC(=O)N1CCCCCC1	none (no result: TLR4 MyD88 comp, NTR1 ag)
O=c1ccn(C2CCCCC2)c(=O)[nH]1	none (no result: TLR4 MyD88 comp, NTR1 ag, TLR9-MyD88 inh)
COc1ccc(NC(=O)c2cc(-c3cc(C)c(C)cc3O)n[nH]2)c(OC)c1	MC4R barr agon 15 (no result: TLR4 MyD88 comp) | MC4R barr conf inactive | MOR DOR agonist inactive
O=C(NC(c1ccc(F)cc1)c1ccc2ccccc2n1)C1CCN(CCOc2ccc(F)cc2)CC1 (stereo not drawn)	none (no result: TLR4 MyD88 comp, NTR1 ag, TLR9-MyD88 inh)
Cc1ccc(NC(=O)Nc2nc3ccccc3s2)cc1NC(=O)Nc1nc2ccccc2s1	MC4R barr agon 10 (no result: TLR4 MyD88 comp) | MC4R barr conf 10 | MOR DOR agonist inactive
O=C(OCC(=O)N(Cc1ccccc1)Cc1ccccc1)c1cccc(O)c1	MC4R barr agon 9.7 (no result: TLR4 MyD88 comp) | MC4R barr conf inactive | MOR DOR agonist inactive
O=C(Nc1ccc(SC(F)F)cc1)C12CCC(CC1)C2	none
O=C(CN(c1cccc(Cl)c1)S(=O)(=O)c1ccc(Cl)cc1)N1CCc2ccccc2C1	none
Cc1cccc(NC(=O)c2sc3nc(-c4ccc(F)cc4)cn3c2C)n1	MC4R barr agon 12 | MC4R barr conf inactive | MOR DOR agonist inactive
CCOc1ccc(C(=O)Nc2cccc(NC(=O)c3cccs3)c2)cc1[N+](=O)[O-]	none (no result: NTR1 ag)
Cc1ccc(C2=NN(S(=O)(=O)c3ccccc3)C(c3ccccc3O)C2)cc1 (stereo not drawn)	MC4R barr agon 12.2 (no result: NTR1 ag) | MC4R barr conf 9.7 | MOR DOR agonist inactive
COc1ccc(C(=O)O)cc1S(=O)(=O)NCCN(C)C	none (no result: TLR4 MyD88 comp)
O=C(Nc1ccc(NC(=O)c2sc3ccccc3c2Cl)cc1Cl)c1ccco1	MC4R barr agon 36 | MC4R barr conf 8.8 | MOR DOR agonist inactive
COc1cc(/C=C2\CC/C(=C\c3cc(OC)c(O)c(OC)c3)C2=O)cc(OC)c1O	MC4R barr agon 21 | MC4R barr conf 56 | MOR DOR agonist 35
CCCCCCCCCCCCCCCC[n+]1ccc(/C=N/O)cc1	MC4R barr agon 19.8 | MC4R barr conf 63.7 | MOR DOR agonist inactive
COC(=O)c1sccc1NC(=O)c1ccc(Cl)s1	MC4R barr agon 12 | MC4R barr conf inactive | MOR DOR agonist inactive
CCOc1cc(C(=O)Nc2ccc3c(c2)OCO3)ccc1OCCOc1ccccc1Cl	MC4R barr agon 10 | MC4R barr conf 12 | MOR DOR agonist inactive
